Screening results (PubChem BioAssay)
TAG inh: inhibitors of triacylglycerol accumulation; H9c2 cells, Nile Red lipid (TAG) fluorescence; cells loaded with 200 µM oleic acid; inhibition, % at 12.5 µM; 230,000 tested, 0.66% active;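 active = pattern-corrected inhibition of lipid staining of at least 50% with the nuclear-stain viability signal not falling by more than 50%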;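 also: 0% = DMSO wells and 100% = triacsin C control wells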
Jurkat NFkB inh: inhibitors of the PMA/ionomycin-induced NF-kB reporter in Jurkat cells; AID 435003; inhibition, % at 4 µM; 330,000 tested, 0.53% active; PMA/ionomycin-induced NF-kB luciferase reporter, luminescence; in the data active = inhibition above about 50%
iPSC survival up: hiPSC single-cell survival enhancement. 360,000 tested, 0.044% active. AID 602274. ATPlite luminescence; 100% = ROCK inhibitor wells, 0% = DMSO. survival enhancement, % at 20 µM; in the data active = survival enhancement above about 18%;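 also: cells exposed to compounds for 16 hours before the ATP read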
Lipid droplet: hepatic lipid droplet formation modulation; AML12 mouse hepatocytes, oleate lipid droplets, BODIPY imaging; inhibition, % at 6.5 µM; 240,000 tested, 0.4% active;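 active = lipid droplet intensity inhibited by at least 50%, with more than 500 cells counted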
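Assay system: AML12 hepatocytes (mouse) / Also added: 100 µM oleic acid challenge / Times: overnight treatment with compound plus oleate / Detection: high-content imaging of BODIPY-stained droplets and DAPI nuclei / Evaluation: % inhibition of lipid droplet signal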
Gli-Sufu antag: Gli-Sufu pathway antagonism; Sufu-KO-LIGHT fibroblasts, Gli luciferase reporter luminescence; inhibition, % at 5 µM; 340,000 tested, 0.74% active; AID 588413;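 active = inhibition above about 55%, limit read from the data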;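 also: 0% = DMSO-treated cells and 100% = wells with medium but no cells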
697 NFkB inh: lowers PMA/ionomycin-induced NF-kB signal in 697 B cells; 697 B-cell NF-kB luciferase reporter, 16 h; 330,000 tested, 0.33% active; inhibition, % at 4 µM; in the data active = inhibition above about 35%
Jurkat NFkB conf: inhibitors of the PMA/ionomycin-induced NF-kB reporter in Jurkat cells, retest; 2,700 tested, 27% active; shares compounds with Jurkat NFkB inh; inhibition, % at 4 µM; Jurkat NF-kB luciferase, 16 h;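 active = inhibition reaching about 45% at 4 µM in either replicate, limit read from the data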;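 also: plate controls were PMA/ionomycin stimulated DMSO wells for no effect and unstimulated DMSO wells for full effect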
The depositor's hits bear a star. Most compounds without a hit are left out; they make up all but 1.8% or so of the library.

Screening COC(=O)c1ccc(C(=O)N2CCCC(Nc3ccc(F)c(F)c3)C2)cc1 (stereo unspecified) returned TAG inh -13, Jurkat NFkB inh -1, iPSC survival up 0, Lipid droplet -19, Gli-Sufu antag 5 and 697 NFkB inh -15.
For O=C(CN1C(=O)NC(Cc2ccccc2)C1=O)Nc1ccccc1OC(F)F (stereo unspecified) the results were TAG inh -7, Jurkat NFkB inh -4, iPSC survival up 2, Gli-Sufu antag -5 and 697 NFkB inh 1.
For CC(C)(C)c1ccc(C(=O)Nc2ccc(Oc3cccnc3)nc2)cc1 the results were TAG inh -10, Jurkat NFkB inh 52*, iPSC survival up 1, Lipid droplet -12, Gli-Sufu antag -5, 697 NFkB inh -38 and Jurkat NFkB conf 48.
`CC[n+]1c(/C=C/Nc2ccccc2)oc2ccc(OC)cc21` gave TAG inh 4, Jurkat NFkB inh 46, iPSC survival up -1, Lipid droplet 7, Gli-Sufu antag 25 and 697 NFkB inh -12.
For O=C(Nc1ccc(C(=O)N2CCCC2)cc1)c1ccccc1F the results were Jurkat NFkB inh -19, iPSC survival up -2, Lipid droplet 0, Gli-Sufu antag -34 and 697 NFkB inh -13.
CCN(CC)c1ccc(NC(=O)c2cc(OC)cc(OC)c2)c(C)c1 was read as Jurkat NFkB inh 60*, iPSC survival up 1, Lipid droplet -101, Gli-Sufu antag 46, 697 NFkB inh -28 and Jurkat NFkB conf 43.
O=C(NCCN1CCC(n2c(=O)[nH]c3ccccc32)CC1)c1cccc(F)c1 was read as iPSC survival up 1.
Screening CCOc1ccc(N2C(=O)/C(=C/c3ccccc3)N=C2SC)cc1 returned TAG inh -49, Jurkat NFkB inh -70, iPSC survival up 0, Lipid droplet -18, Gli-Sufu antag -24 and 697 NFkB inh -71.
COC(=O)c1c(-c2ccccc2)nn(-c2ccccc2)c1C(=O)OC was read as Jurkat NFkB inh -2, iPSC survival up 0, Lipid droplet -7, Gli-Sufu antag -13 and 697 NFkB inh -11.
Screening Cc1sc(NC(=O)c2ccco2)nc1-c1ccccc1 returned TAG inh -12, Jurkat NFkB inh -163, iPSC survival up -1, Lipid droplet -4, Gli-Sufu antag -31, 697 NFkB inh -221 and Jurkat NFkB conf -94.
FC(F)(F)c1cccc(Cc2noc(CN3CCCC(OCc4ccccn4)C3)n2)c1 (stereo unspecified) was read as TAG inh -14, Jurkat NFkB inh -3, iPSC survival up 0, Lipid droplet -55, Gli-Sufu antag 38 and 697 NFkB inh 4.
For O=C(Nc1ccc2nsnc2c1)c1ccc2c(c1)OCO2 the results were Jurkat NFkB inh -166, iPSC survival up -1, Lipid droplet 1, Gli-Sufu antag -86, 697 NFkB inh -159 and Jurkat NFkB conf -72.
For O=C(COc1ccc(Cl)cc1Cl)OCC(=O)N1CCCc2ccccc21 the results were TAG inh 11, Jurkat NFkB inh -1, iPSC survival up -2, Lipid droplet 11, Gli-Sufu antag 8 and 697 NFkB inh 4.
O=C(Cc1ccc(F)cc1)Nc1nc(-c2ccc(F)cc2)cs1 was read as Jurkat NFkB inh 9, iPSC survival up 0, Lipid droplet 29, Gli-Sufu antag 11 and 697 NFkB inh -2.
CCN1/C(=C/c2ccc3cc(C)ccc3[n+]2CC)Sc2ccc3sccc3c21 was read as TAG inh -109, Jurkat NFkB inh 92*, iPSC survival up -1, Gli-Sufu antag 87*, 697 NFkB inh -13 and Jurkat NFkB conf 64*.
`CCOC(=O)c1ccc(NC(=O)Nc2ccon2)cc1` gave TAG inh 39, Jurkat NFkB inh 58*, iPSC survival up 0, Lipid droplet -30, Gli-Sufu antag 42, 697 NFkB inh -7 and Jurkat NFkB conf 34.
`CC1CCCN(C(=O)c2cc(S(=O)(=O)N3CCCCC3)c[nH]2)C1` (stereo unspecified) gave TAG inh -4, Jurkat NFkB inh 2, iPSC survival up 0, Lipid droplet 0, Gli-Sufu antag -1 and 697 NFkB inh 1.
